The text below walks through data of ChEMBL document CHEMBL1142242, “Indanylacetic acid derivatives carrying 4-thiazolyl-phenoxy tail groups, a new class of potent PPAR alpha/gamma/delta pan agonists: synthesis, structure-activity relationship, and in vivo efficacy” (J Med Chem, 2007).

Some results are limits rather than exact numbers.

Test [1] addresses T1, Peroxisome proliferator-activated receptor gamma (Mus musculus, UniProt P37238).
T1 sequence (P37238 whole entry): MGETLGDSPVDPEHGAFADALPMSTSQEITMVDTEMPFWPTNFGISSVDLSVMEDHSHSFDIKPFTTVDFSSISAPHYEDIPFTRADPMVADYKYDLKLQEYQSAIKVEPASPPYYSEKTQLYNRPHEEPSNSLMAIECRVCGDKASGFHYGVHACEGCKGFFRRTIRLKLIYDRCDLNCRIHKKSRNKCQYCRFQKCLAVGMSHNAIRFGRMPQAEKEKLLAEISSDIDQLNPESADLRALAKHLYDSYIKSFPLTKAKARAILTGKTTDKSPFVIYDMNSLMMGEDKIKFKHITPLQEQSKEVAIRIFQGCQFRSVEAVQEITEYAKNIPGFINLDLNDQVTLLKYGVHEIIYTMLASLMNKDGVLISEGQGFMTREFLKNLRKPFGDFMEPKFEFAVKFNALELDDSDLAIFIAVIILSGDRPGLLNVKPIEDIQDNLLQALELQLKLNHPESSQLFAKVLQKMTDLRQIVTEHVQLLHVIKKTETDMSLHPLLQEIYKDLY
In words: Agonist activity at PPAR gamma in mouse 3T3L1 cells assessed as increase in insulin receptor by IRBA. The class given is functional, cell-based, 3T3-L1.

The target of test [2] is T2, Peroxisome proliferator-activated receptor alpha (Homo sapiens, UniProt Q07869).
T2 sequence (Q07869 whole entry): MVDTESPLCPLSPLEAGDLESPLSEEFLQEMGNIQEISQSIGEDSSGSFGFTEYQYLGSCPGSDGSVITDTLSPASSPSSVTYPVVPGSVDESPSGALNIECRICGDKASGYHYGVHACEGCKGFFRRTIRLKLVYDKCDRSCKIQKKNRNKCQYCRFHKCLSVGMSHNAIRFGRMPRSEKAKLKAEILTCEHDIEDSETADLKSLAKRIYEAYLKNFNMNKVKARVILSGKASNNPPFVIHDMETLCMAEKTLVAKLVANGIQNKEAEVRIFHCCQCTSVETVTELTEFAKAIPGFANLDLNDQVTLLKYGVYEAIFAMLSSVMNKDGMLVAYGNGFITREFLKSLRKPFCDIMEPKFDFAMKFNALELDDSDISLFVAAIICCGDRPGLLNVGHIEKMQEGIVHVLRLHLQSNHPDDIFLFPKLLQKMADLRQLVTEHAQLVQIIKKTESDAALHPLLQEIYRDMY
In words: Agonist activity at human PPAR alpha by FRET assay. The class given is functional. An outline of the steps:
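Human PPARα ligand binding domain (GST-tagged) association with biotin-labeled co-activator CBP; Eu-labeled anti-GST antibody and streptavidin-APC; incubated 2 h at rt in buffer with or without compound; fluorescence read at 615 or 655 nm emission, 340 nm excitation.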

For test [3], the target named is T3, Peroxisome proliferator-activated receptor delta (Homo sapiens, UniProt Q03181).
T3 sequence (Q03181 whole entry): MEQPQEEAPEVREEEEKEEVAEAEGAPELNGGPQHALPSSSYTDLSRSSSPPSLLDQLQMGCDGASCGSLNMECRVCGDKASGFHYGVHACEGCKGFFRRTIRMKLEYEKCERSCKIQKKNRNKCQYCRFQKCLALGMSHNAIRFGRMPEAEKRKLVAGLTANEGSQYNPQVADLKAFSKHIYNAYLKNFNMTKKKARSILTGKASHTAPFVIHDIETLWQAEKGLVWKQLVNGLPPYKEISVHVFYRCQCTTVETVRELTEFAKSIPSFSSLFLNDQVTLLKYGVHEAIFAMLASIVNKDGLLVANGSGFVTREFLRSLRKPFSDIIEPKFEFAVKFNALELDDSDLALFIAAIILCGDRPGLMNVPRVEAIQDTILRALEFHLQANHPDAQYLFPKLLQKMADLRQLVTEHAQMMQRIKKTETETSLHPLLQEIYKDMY
In words: Agonist activity at human PPAR delta by FRET assay. The class given is functional.

Take `Cc1nc(-c2ccc(OCCCOc3ccc4c(c3)CC[C@H]4CC(=O)O)cc2)sc1C`: the EC50 – broadly, the midpoint of the concentration-response curve – is 280 nM in test [1], 1250 nM in test [2] and 2.9 nM in test [3].
As to `CCOc1csc(-c2ccc(OCCCOc3ccc4c(c3)CC[C@H]4CC(=O)O)cc2)n1`, the EC50 came to 753 nM in test [1], 100 nM in test [2] and 1.2 nM in test [3].
`O=C(O)C[C@@H]1CCc2cc(OCCCOc3ccc4ncoc4c3)ccc21`: the concentration for a half-maximal effect (EC50) in test [1] was over 10000 nM; in test [2], over 10000 nM; in test [3], 130 nM.
Take `COc1cc(-c2nc(C)cs2)ccc1OCCCOc1ccc2c(c1)CC[C@H]2CC(=O)O`: the concentration giving a half-maximal response (EC50) in test [1] stood at 960 nM; in test [2] it was 268 nM; in test [3] it was 2.7 nM.
With `COc1cc(-c2nc(C)c(C)s2)ccc1OCCCOc1ccc2c(c1)CC[C@H]2CC(=O)O`, the figures for the EC50 in test [1], in test [2] and in test [3] were 33 nM, 83 nM and 4 nM, respectively.
